In the array DNA melting data of Ke et al. (doi:10.1101/2024.01.08.574731):

Legend:
[1] = melting temperature; fluorescence melt of hairpins on a sequencing array, two-state fit, raised by 9.35 °C to match UV melts; details: sodium 0.088 M
Method in brief: (§1)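 Cy3 fluorescence of library hairpins on a sequenced MiSeq flow cell, with annealed Cy3 and quencher oligos, was imaged in 50 mM Na-HEPES pH 8.0, 25 mM NaCl in 2.5 °C steps up to 60 °C. Signals were normalised to pre-quench Cy3 and to control variants. Melting temperature and folding enthalpy came from bootstrapped two-state fits, inverse-variance combined over four replicates. Fitted temperatures were raised by 9.35 °C to match UV melts.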

[2] = folding enthalpy; higher = less favourable; fluorescence melt of hairpins on a sequencing array, two-state fit; details: sodium 0.088 M
Method in brief: as §1

Row | Sequence | Tm [1] [°C] | folding enthalpy [2] [kcal/mol]
1 | GCCAACGGAAACGTCGGC (((.(((....))).))) | 51.1 | -42.8
2 | GATCAACTTCTTGATC ((((((....)))))) | 43.9 | -30
3 | GATCGGACCCCGATC ((((((...)))))) | 54.1 | -39.4
4 | GTTGGAGGAAACTCTGAC ((..(((....)))..)) | 34 | -21
5 | GGTGTCCCGAAAGGGACC (((..(((....)))))) | 49.5 | -9.51
6 | GATCTACTTCTAGATC ((((((....)))))) | 38.7 | -33.5
7 | AGTTAGAAATAACT (((((....))))) | 25.8 | -9.79
8 | GGGCACCGAAAGGTTCCC (((.(((....))).))) | 52.5 | -32.4
9 | GATCTTCTCCAAGATC ((((((....)))))) | 41.1 | -29.8
10 | GCGAAATGTCGC ((((....)))) | 44.8 | -18.6
11 | CGTTGACGGAAACGTACG (((..(((....)))))) | 43.2 | -18.8
12 | GATCTTTTGTAAGATC ((((((....)))))) | 44.2 | -31.1
13 | GCACACGAAAGTGCGTGC ((((((....)))..))) | 52.1 | -17
14 | GATCATTTCCATGATC ((((((....)))))) | 46.1 | -40.5
15 | GATCGTGGCGACGATC ((((((....)))))) | 61.4 | -29.9
16 | GCGTCGGAACGC ((((....)))) | 52 | -16.8
17 | GGTCGCGGAAACGCGGTC (..((((....))))..) | 47.4 | -13.2
18 | GTCTAAGGAAACTTAGGC (.(((((....))))).) | 38.1 | -25.5
19 | GTGCCCGAAAGGGAGCAC ((((((....)))..))) | 55.6 | -25.2
20 | GATCACATAGTGATC ((((((...)))))) | 62.4 | -40

Row | Sequence | Tm [1] [°C] | folding enthalpy [2] [kcal/mol]
21 | GTGCGGGGAAACCCGTGC (..((((....))))..) | 53.8 | -19.2
22 | GCGGCCAGCCGC ((((....)))) | 67.3 | -20.5
23 | GCGAAGTATCGC ((((....)))) | 46.2 | -14.3
24 | GTGGACGGAAACGTTCGC (.(.(((....))).).) | 45 | -26.6
25 | GATCTCATAAGAGATC ((((((....)))))) | 52.3 | -38.7
26 | GCGTCAACACGC ((((....)))) | 48.5 | -21.8
27 | GCACGGCGAAAGCGTTGC (((..((....))..))) | 49.3 | -18.5
28 | GATCCGTCATCGGATC ((((((....)))))) | 59.3 | -39
29 | GATCTCTGTGGAGATC ((((((....)))))) | 57.2 | -37.1
30 | GCCCGGCGAAAGCAGCGC ((.(.((....)).).)) | 46.5 | -16.4
31 | GACGCGGGAAACCACGCC (.((.((....)).)).) | 34.6 | -12.4
32 | GATCTGCGGGCAGATC ((((((....)))))) | 60.7 | -42.9
33 | GCCGGTCGAAAGACTGGC (((.(((....))).))) | 68.3 | -32
34 | GAGGTTGGAAACAGCCTC ((((.((....)).)))) | 50.1 | -32.4
35 | GCCACAGGAAACTACGGC (((..((....))..))) | 39.5 | -30.8
36 | GATCCGCACCGGATC ((((((...)))))) | 57.1 | -29.4
37 | CGTCTGAAAAGACG (((((....))))) | 55.2 | -29.4
38 | GACTCTGCGAAAGCAGTC (((..(((....)))))) | 32.2 | -7.87
39 | GCATCGCGAAAGCAAGGC ((.(.((....)).).)) | 39.6 | -12.7
